Three molecules from ChEMBL document CHEMBL1255370, “Activity of pradofloxacin against Porphyromonas and Prevotella spp. Implicated in periodontal disease in dogs: susceptibility test data from a European multicenter study” (2008) can be followed below.

Structures are written as SMILES. In brackets after ≈: the same amount, converted by molar mass.

One experiment has as its system Porphyromonas. The experiment can be described thus: Antimicrobial activity against Porphyromonas isolated from canine periodontal pockets after 48 hrs by agar dilution method. In kind it is functional. A digest of the protocol: (§1)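 Isolates came from canine periodontal pockets (2004–2006, six countries; dogs without antimicrobials for ≥4 weeks), cultured anaerobically at 35 ± 1°C and identified by Biolog. MICs were found by CLSI M11-A6 agar dilution on brucella blood agar with hemin and vitamin K, using a multipoint inoculator under strict anaerobiosis for up to 48 h. QC strains were B. fragilis ATCC 25285 and E. lentum ATCC 43055.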

Experiment [1] deals with Porphyromonas macacae. The experiment can be described thus: Antimicrobial activity against Porphyromonas macacae isolated from canine periodontal pockets after 48 hrs by agar dilution method. Format: functional. A digest of the protocol:
as §1

A further experiment deals with Prevotella oris. The experiment can be described thus: Antimicrobial activity against Prevotella oris isolated from canine periodontal pockets after 48 hrs by agar dilution method. Format: functional. To be noted: Segatella oris. The procedure, abridged:
as §1
A general note: In agar dilution, organisms are placed on agar that contains the substance at set levels.

Another experiment deals with Prevotella denticola. The experiment can be described thus: Antimicrobial activity against Prevotella denticola isolated from canine periodontal pockets after 48 hrs by agar dilution method. In kind it is functional. A digest of the protocol: as §1
In the next experiment the test system is Prevotella corporis. Briefly: Antimicrobial activity against Prevotella corporis isolated from canine periodontal pockets after 48 hrs by agar dilution method. Format: functional. A digest of the protocol:
as §1

A further experiment has as its system Porphyromonas gingivalis. Briefly: Antimicrobial activity against Porphyromonas gingivalis isolated from canine periodontal pockets after 48 hrs by agar dilution method.
The test system of experiment [2] is Porphyromonas circumdentaria. The experiment can be described thus: Antimicrobial activity against Porphyromonas circumdentaria isolated from canine periodontal pockets after 48 hrs by agar dilution method. Format: functional. The procedure, abridged: as §1
The subject of experiment [3] is Bacteroides heparinolyticus. Briefly: Antimicrobial activity against Bacteroides heparinolyticus isolated from canine periodontal pockets after 48 hrs by agar dilution method. Format: functional. To be noted: Prevotella heparinolytica. The procedure, abridged: as §1
For experiment [4], the system named is Bacteroides zoogleoformans. The experiment can be described thus: Antimicrobial activity against Bacteroides zoogleoformans isolated from canine periodontal pockets after 48 hrs by agar dilution method. In kind it is functional. The procedure, abridged: as §1
Another experiment has as its system Hoylesella loescheii. Briefly: Antimicrobial activity against Prevotella loescheii isolated from canine periodontal pockets after 48 hrs by agar dilution method. In kind it is functional. A digest of the protocol: as §1
Another experiment deals with Porphyromonas levii. Briefly: Antimicrobial activity against Porphyromonas levii isolated from canine periodontal pockets after 48 hrs by agar dilution method. In kind it is functional. The procedure, abridged:
as §1

The next experiment relates to Prevotella disiens. The experiment can be described thus: Antimicrobial activity against Prevotella disiens isolated from canine periodontal pockets after 48 hrs by agar dilution method. Format: functional. A digest of the protocol:
as §1

The next experiment deals with Prevotella buccae. The experiment can be described thus: Antimicrobial activity against Prevotella buccae isolated from canine periodontal pockets after 48 hrs by agar dilution method. In kind it is functional. The note with it: Segatella buccae. The procedure, abridged: as §1
For experiment [5], the system named is Porphyromonas asaccharolytica. Briefly: Antimicrobial activity against Porphyromonas asaccharolyticus isolated from canine periodontal pockets after 48 hrs by agar dilution method. In kind it is functional. A digest of the protocol:
as §1

A further experiment concerns Prevotella nigrescens. Briefly: Antimicrobial activity against Prevotella nigrescens isolated from canine periodontal pockets after 48 hrs by agar dilution method. In kind it is functional. The procedure, abridged:
as §1

Experiment [6] relates to Porphyromonas macacae. Briefly: Antimicrobial activity against Porphyromonas salivosa isolated from canine periodontal pockets after 48 hrs by agar dilution method. In kind it is functional. A digest of the protocol:
as §1

In a further experiment the test system is Hoylesella oralis. The experiment can be described thus: Antimicrobial activity against Prevotella oralis isolated from canine periodontal pockets after 48 hrs by agar dilution method. In kind it is functional. A digest of the protocol: as §1
The subject of a further experiment is Prevotella oulorum. The experiment can be described thus: Antimicrobial activity against Prevotella oulorum isolated from canine periodontal pockets after 48 hrs by agar dilution method. In kind it is functional. The note with it: Segatella oulorum. The procedure, abridged: as §1
A further experiment deals with Prevotella intermedia. Briefly: Antimicrobial activity against Prevotella intermedia isolated from canine periodontal pockets after 48 hrs by agar dilution method. In kind it is functional. A digest of the protocol: as §1
For the next experiment, the system named is Prevotella sp. Briefly: Antimicrobial activity against Prevotella sp. isolated from canine periodontal pockets after 48 hrs by agar dilution method. Format: functional. A digest of the protocol: as §1

As usually defined, the MIC90 is an inhibitory concentration at the 90% level, which refers to growth in some studies and to a panel of isolates in others. Turning to `NC1CCN(c2c(F)cc3c(=O)c(C(=O)O)cn(C4CC4)c3c2Cl)C1` (configuration not stated) [CLINAFLOXACIN], the MIC90 against Porphyromonas worked out at 0.125 mg/L (≈ 0.342 µM).
One may read the MIC50 as an inhibitory concentration at the 50% level, which refers to growth in some studies and to a panel of isolates in others. One may read the MIC as the lowest concentration found to suppress growth. Higher therefore signals weaker potency. With `Cc1ncc([N+](=O)[O-])n1CCO` [METRONIDAZOLE], the MIC50 against Porphyromonas macacae [1] came out at 0.125 mg/L (≈ 0.73 µM); in the experiment on Prevotella oris it was 0.5 mg/L (≈ 2.92 µM); in the experiment with Prevotella denticola it was 0.125 mg/L (≈ 0.73 µM); with Prevotella corporis, 0.062 mg/L (≈ 0.362 µM); with Porphyromonas gingivalis, 0.062 mg/L (≈ 0.362 µM); in experiment [2], 0.125 mg/L (≈ 0.73 µM). Further, the MIC50 amounted to 0.25 mg/L (≈ 1.46 µM) in experiment [3]; 0.062 mg/L (≈ 0.362 µM) in the experiment on Porphyromonas levii; 0.062 mg/L (≈ 0.362 µM) with Prevotella disiens; 0.031 mg/L (≈ 0.181 µM) in experiment [5]; 0.125 mg/L (≈ 0.73 µM) in the experiment with Prevotella nigrescens; 0.25 mg/L (≈ 1.46 µM) against Porphyromonas macacae [6]. Further, the MIC50 was 0.25 mg/L (≈ 1.46 µM) in the experiment with Hoylesella oralis, no more than 0.016 mg/L in the experiment with Prevotella intermedia and 0.25 mg/L (≈ 1.46 µM) in the experiment on Prevotella sp.. For the same molecule, the MIC90 against Porphyromonas macacae [1] was found to be 0.25 mg/L (≈ 1.46 µM); against Prevotella corporis it was 0.25 mg/L (≈ 1.46 µM); in the experiment with Porphyromonas gingivalis, 0.25 mg/L (≈ 1.46 µM); in [2] it was 0.25 mg/L (≈ 1.46 µM); in experiment [3], 0.5 mg/L (≈ 2.92 µM); against Porphyromonas levii, 0.125 mg/L (≈ 0.73 µM). Also, the MIC90 turned out to be 0.125 mg/L (≈ 0.73 µM) in [5], 0.5 mg/L (≈ 2.92 µM) with Prevotella nigrescens, 0.5 mg/L (≈ 2.92 µM) in the experiment on Porphyromonas macacae [6] and 0.5 mg/L (≈ 2.92 µM) with Prevotella sp.. Further, the MIC in experiment [4] was 0.125 mg/L (≈ 0.73 µM); against Hoylesella loescheii it was 0.062 mg/L (≈ 0.362 µM); against Prevotella buccae it was 0.5 mg/L (≈ 2.92 µM); in the experiment with Prevotella oulorum, 0.25 mg/L (≈ 1.46 µM); against Prevotella intermedia, no more than 0.016 mg/L.
As to `N#Cc1c(N2C[C@@H]3CCCN[C@@H]3C2)c(F)cc2c(=O)c(C(=O)O)cn(C3CC3)c12` [PRADOFLOXACIN], the MIC50 against Porphyromonas macacae [1] came to 0.062 mg/L (≈ 0.156 µM); in the experiment on Prevotella oris it was 0.062 mg/L (≈ 0.156 µM); against Prevotella denticola, 0.062 mg/L (≈ 0.156 µM); against Prevotella corporis it was 0.062 mg/L (≈ 0.156 µM); in the experiment with Porphyromonas gingivalis it was 0.031 mg/L (≈ 0.0782 µM); in [2], 0.062 mg/L (≈ 0.156 µM). The MIC50 in experiment [3] turned out to be 0.062 mg/L (≈ 0.156 µM); against Porphyromonas levii, 0.062 mg/L (≈ 0.156 µM); against Prevotella disiens, 0.062 mg/L (≈ 0.156 µM); in experiment [5], 0.062 mg/L (≈ 0.156 µM); against Prevotella nigrescens it was 0.062 mg/L (≈ 0.156 µM); against Porphyromonas macacae [6] it was 0.125 mg/L (≈ 0.315 µM). Besides, the MIC50 with Hoylesella oralis came to 0.062 mg/L (≈ 0.156 µM); with Prevotella intermedia it was 0.031 mg/L (≈ 0.0782 µM); against Prevotella sp., 0.062 mg/L (≈ 0.156 µM). Also, the MIC90 in the experiment on Porphyromonas macacae [1] was determined as 0.125 mg/L (≈ 0.315 µM); against Prevotella corporis, 0.125 mg/L (≈ 0.315 µM); against Porphyromonas gingivalis it was 0.125 mg/L (≈ 0.315 µM); in experiment [2], 0.25 mg/L (≈ 0.631 µM); in [3] it was 0.25 mg/L (≈ 0.631 µM); against Porphyromonas levii, 0.125 mg/L (≈ 0.315 µM). The MIC90 came out at 0.062 mg/L (≈ 0.156 µM) in [5], 0.25 mg/L (≈ 0.631 µM) against Prevotella nigrescens, 0.125 mg/L (≈ 0.315 µM) with Porphyromonas macacae [6] and 0.25 mg/L (≈ 0.631 µM) against Prevotella sp.. For the same molecule, the MIC was determined as 0.062 mg/L (≈ 0.156 µM) in the experiment on Prevotella denticola; 0.125 mg/L (≈ 0.315 µM) in experiment [4]; 0.062 mg/L (≈ 0.156 µM) against Hoylesella loescheii; 0.25 mg/L (≈ 0.631 µM) in the experiment on Prevotella buccae; 0.062 mg/L (≈ 0.156 µM) in the experiment on Hoylesella oralis; 0.031 mg/L (≈ 0.0782 µM) against Prevotella oulorum.
